Experimental findings from article PMC9850729 (ACS Omega, 2023) are described below.

Residues, ends and D or L forms follow the SMILES beside them.

Type in all cases: cell-based
Experiment [1] relates to MCF-7 cells. The experiment can be described thus: MTT viability assay, MCF-7. To be noted: read-out: IC50 MCF-7, 2 h peptide treatment, 6.25-200 μg mL^–1, n = 3. The essentials: (§1)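 Cancer cells were cultured in supplemented RPMI-1640, seeded at 1×10^4 per well, adhered 12 h and synchronized 12 h in incomplete medium. Peptide was applied at 6.25–200 μg mL⁻¹ for 2 h, then MTT was added for 4 h, formazan dissolved in DMSO, and absorbance read at 575 nm; n = 3. Selectivity was taken as the IC₅₀ in MCF-12 cells, foreskin-derived primary fibroblasts or erythrocytes divided by the cancer-cell IC₅₀.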
On the technique in general: Tetrazolium dyes change colour on reduction, which living cells bring about.

The subject of experiment [2] is MDA-MB-231 cells. The experiment is described as follows: MTT viability assay, MDA-MB-231. To be noted: read-out: IC50 MDA-MB-231, 2 h peptide treatment, 6.25-200 μg mL^–1, n = 3. The essentials:
as §1

The test system of experiment [3] is MCF-7 cells. The experiment is described as follows: Wound-healing assay. The following applies: substance alone (peptide at IC50), n = 12.

Take `N=C(N)NCCC[C@H](NC(=O)[C@H](CCCNC(=N)N)NC(=O)[C@H](Cc1c[nH]c2ccccc12)NC(=O)[C@H](CCC(N)=O)NC(=O)[C@H](Cc1c[nH]c2ccccc12)NC(=O)[C@H](CCCNC(=N)N)NC(=O)[C@H](Cc1c[nH]c2ccccc12)NC(=O)[C@H](CCC(N)=O)NC(=O)[C@H](Cc1c[nH]c2ccccc12)NC(=O)[C@H](CCCNC(=N)N)NC(=O)[C@@H](N)CCCNC(=N)N)C(N)=O` [RR-1-RR] (H-RRWQWRWQWRR-NH2): the IC50 in experiment [1] was found to be 58 µM; in experiment [2], 67 µM.

Take `N=C(N)NCCC[C@H](NC(=O)[C@H](Cc1c[nH]c2ccccc12)NC(=O)[C@H](CCC(N)=O)NC(=O)[C@H](Cc1c[nH]c2ccccc12)NC(=O)[C@H](CCCNC(=N)N)NC(=O)[C@H](Cc1c[nH]c2ccccc12)NC(=O)[C@H](CCC(N)=O)NC(=O)[C@H](Cc1c[nH]c2ccccc12)NC(=O)[C@H](CCCNC(=N)N)NC(=O)[C@@H](N)CCCNC(=N)N)C(N)=O` [RR-1-R] (H-RRWQWRWQWR-NH2): the results for the IC50 in experiment [1] and in experiment [2] were 68 µM and 73 µM, respectively.

In the case of `C[C@]12CC[C@@H]3c4ccc(O)cc4CC[C@H]3[C@@H]1CC[C@@H]2O` [estradiol], in experiment [3] (MCF-7, 24 h after the wound), the wound area reduced entry is recorded as “about 20%”. Besides, the “wound area reduced (closure)” value in experiment [3] (MCF-7, 48 h after the wound) amounted to 40%.

A word on the IC50: it is the concentration that inhibits the measured activity by half.
